Only some compounds are listed: those with a hit (about 4% of all), similar ones and a draw of the others.
FAS TE block = FAS thioesterase (human) inhibition | hit rate 0.67% among 360,000 | AID 602261 | inhibition, % at 15 µM | recombinant FAS-TE, OMFH fluorogenic substrate, fluorescence endpoint;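 active means compounds whose normalised, plate-corrected inhibition of enzyme fluorescence in the single-dose primary screen is 50% or more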
Target sequence (P49327 whole entry, looked up): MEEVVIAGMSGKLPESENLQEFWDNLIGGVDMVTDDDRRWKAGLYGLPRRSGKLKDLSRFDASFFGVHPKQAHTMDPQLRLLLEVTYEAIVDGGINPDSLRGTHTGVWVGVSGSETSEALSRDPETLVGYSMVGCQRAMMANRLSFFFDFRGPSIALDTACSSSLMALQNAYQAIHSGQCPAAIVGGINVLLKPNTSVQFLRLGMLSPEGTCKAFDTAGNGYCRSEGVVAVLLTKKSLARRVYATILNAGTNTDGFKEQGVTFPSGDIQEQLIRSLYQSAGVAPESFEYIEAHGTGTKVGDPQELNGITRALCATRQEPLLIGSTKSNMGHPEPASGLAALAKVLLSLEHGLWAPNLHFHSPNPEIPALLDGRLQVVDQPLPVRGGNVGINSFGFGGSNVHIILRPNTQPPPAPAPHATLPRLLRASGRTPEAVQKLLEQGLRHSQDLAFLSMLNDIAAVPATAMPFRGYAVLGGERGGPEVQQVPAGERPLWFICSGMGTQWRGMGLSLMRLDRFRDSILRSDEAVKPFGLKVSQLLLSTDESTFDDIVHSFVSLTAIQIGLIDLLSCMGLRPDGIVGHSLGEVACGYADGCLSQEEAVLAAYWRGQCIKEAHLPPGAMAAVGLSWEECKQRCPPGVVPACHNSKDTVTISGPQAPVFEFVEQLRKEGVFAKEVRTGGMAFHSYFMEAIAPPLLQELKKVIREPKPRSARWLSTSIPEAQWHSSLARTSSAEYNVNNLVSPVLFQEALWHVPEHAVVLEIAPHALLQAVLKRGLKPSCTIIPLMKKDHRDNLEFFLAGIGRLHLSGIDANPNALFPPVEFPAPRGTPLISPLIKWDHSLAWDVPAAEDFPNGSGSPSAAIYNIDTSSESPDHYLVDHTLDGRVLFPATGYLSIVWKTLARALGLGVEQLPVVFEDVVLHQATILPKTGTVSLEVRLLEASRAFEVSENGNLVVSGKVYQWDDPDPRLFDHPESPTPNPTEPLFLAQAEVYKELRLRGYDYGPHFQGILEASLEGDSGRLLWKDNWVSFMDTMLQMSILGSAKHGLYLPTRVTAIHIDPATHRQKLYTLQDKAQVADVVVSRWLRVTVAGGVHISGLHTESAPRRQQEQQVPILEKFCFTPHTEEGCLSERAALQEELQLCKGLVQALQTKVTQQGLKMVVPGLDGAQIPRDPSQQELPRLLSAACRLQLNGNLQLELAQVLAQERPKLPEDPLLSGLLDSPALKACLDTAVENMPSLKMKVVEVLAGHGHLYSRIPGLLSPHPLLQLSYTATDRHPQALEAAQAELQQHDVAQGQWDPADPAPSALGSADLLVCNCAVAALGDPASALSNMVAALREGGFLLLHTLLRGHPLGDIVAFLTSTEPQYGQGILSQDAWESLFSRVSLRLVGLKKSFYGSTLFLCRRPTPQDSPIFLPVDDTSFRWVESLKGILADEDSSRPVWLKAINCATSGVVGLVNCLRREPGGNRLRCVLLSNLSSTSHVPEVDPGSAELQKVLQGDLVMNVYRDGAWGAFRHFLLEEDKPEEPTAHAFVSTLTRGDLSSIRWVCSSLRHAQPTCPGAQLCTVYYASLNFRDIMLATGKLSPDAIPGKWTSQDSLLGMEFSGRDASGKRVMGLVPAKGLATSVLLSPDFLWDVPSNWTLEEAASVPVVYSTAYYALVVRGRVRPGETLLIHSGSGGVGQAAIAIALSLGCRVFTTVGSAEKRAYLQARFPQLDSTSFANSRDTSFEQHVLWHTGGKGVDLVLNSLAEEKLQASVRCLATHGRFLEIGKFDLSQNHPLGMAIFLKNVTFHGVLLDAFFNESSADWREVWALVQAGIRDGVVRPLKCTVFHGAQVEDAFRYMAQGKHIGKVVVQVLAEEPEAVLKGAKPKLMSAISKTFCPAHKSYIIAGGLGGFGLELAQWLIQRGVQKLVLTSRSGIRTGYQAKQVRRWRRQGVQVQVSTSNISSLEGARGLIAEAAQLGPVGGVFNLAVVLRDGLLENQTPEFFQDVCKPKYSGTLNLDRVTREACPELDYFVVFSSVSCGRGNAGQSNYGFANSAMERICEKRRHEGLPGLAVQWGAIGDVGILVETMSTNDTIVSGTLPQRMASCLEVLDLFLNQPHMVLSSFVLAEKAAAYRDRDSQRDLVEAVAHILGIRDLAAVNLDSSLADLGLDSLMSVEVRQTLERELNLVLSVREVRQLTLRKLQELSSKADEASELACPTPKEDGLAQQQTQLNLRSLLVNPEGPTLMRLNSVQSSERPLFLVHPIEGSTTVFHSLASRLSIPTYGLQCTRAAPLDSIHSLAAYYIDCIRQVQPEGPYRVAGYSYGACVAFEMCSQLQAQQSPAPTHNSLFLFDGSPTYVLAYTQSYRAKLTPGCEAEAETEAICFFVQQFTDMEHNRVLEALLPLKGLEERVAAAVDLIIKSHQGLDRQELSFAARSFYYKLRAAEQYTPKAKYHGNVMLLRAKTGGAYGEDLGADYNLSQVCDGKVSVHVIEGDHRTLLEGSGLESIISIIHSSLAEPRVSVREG
GRIN3A LBD mod = modulates the human NR3A ligand-binding domain; hit rate 2.5% among 340,000; Tm shift relative to glycine control, % at 25 µM; NR3A LBD differential scanning fluorimetry, Tm shift; 0% = protein alone, 100% = glycine-bound protein;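 active means melting temperature shift of at least 10% of the positive control shift, at one fixed dose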
H9c2 protect = myocardial damage modulation in H9c2 cells; H9c2 cardiomyocytes, H2O2 injury protection, ATPLite, 2 h; protection from H2O2 cell death, % at 20 µM; hit rate 0.63% among 360,000;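 active means compounds giving at least 50% protection of heart cells from peroxide-induced death in the single-dose screen, raw or plate-pattern-corrected value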
SENP1 FRET inh = inhibitors of human SENP1 SUMO protease catalytic domain; AID 624204; Q9P0U3; hit rate 0.21% among 360,000; recombinant SENP1 catalytic domain, CyPet-SUMO1-YPet FRET cleavage; inhibition, % at 10 µM;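 active means inhibition at least 30% at 10 µM, raw YFP signal under a set limit, fluorescence ratio 0.5 to 1.5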
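system = hSENP1 catalytic domain, recombinant | reagent = SFCypet-SUMO1-SFYpet substrate at 25 nM | doses = one dose per compound, 10 µM, 0.5% DMSO | incubation = enzyme reaction for 50 min at room temperature, dark | measured by = FRET, CFP and YFP emission | controls = no-enzyme low, enzyme-DMSO high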
iPSC survival up = enhancers of human iPSC single-cell survival; hiPSC single-cell survival, ATPlite luminescence; 100% = ROCK inhibitor wells, 0% = DMSO; hit rate 0.044% among 360,000; AID 602274; survival enhancement, % at 20 µM; in the data active means survival enhancement above about 18%;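 further: cells exposed to compounds for 16 hours before the ATP read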
Arr AP2 block = inhibitors of human beta-arrestin and AP2 interaction; FITC-arrestin peptide / GST-AP2 beads, flow cytometry; AP2 beta2 appendage carries R879A mutation; inhibition, % at 10 µM; hit rate 0.31% among 340,000; AID 504490;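 active means inhibition above a set limit, near 3 SD of compounds lacking own fluorescence, cut at about 54% in these data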
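System: GST-tagged AP2 beta2-adaptin appendage (R879A) on 4 µm glutathione beads / Reagent: FITC-arrestin peptide, 50 nM / Detection: HyperCyt-sampled flow cytometry, FL1 channel, ex 488/em 535 nm / Timing: 12 min plus 1 h, RT / Buffer or medium: PBS plus Tween 20 (0.05%) and BSA (0.1%)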
Each line names hits and unclear results; the compound was inactive in the other large screens.

Cc1cccc(NC(=O)CCS(=O)(=O)c2ccc3nc(C)sc3c2)c1	none (no result: GRIN3A LBD mod, Arr AP2 block)
Cc1cccc(N(Cc2ccccc2)C(=O)c2ccc(CS(C)(=O)=O)cc2)c1	GRIN3A LBD mod 14.1
C=CCOc1cccc(C(=O)N2CCC(CCC(=O)NC3CC3)CC2)c1	GRIN3A LBD mod 16
COc1cccc(NC(=O)CN2C(=O)C3(OCCCO3)c3ccccc32)c1	GRIN3A LBD mod 11
O=C(NCCc1ccccc1)Nc1ccc(Cl)cc1	GRIN3A LBD mod 15.8
COc1cc(NC(=O)c2ccc(-c3cnn(C)c3)c3ccoc23)cc(OC)c1OC	none (no result: GRIN3A LBD mod, Arr AP2 block)
COc1ccccc1NC(=S)NNC(=S)Nc1ccc(OC(F)F)cc1	GRIN3A LBD mod 32
Cc1ccc2nc(SCc3ccc([N+](=O)[O-])cc3)nc(C)c2c1	GRIN3A LBD mod 13
O=C(CNC(=O)c1cccc(-n2cccc2)c1)Nc1ccccc1Br	none (no result: GRIN3A LBD mod, Arr AP2 block)
O=C(CSc1nc2ccccc2c(=O)n1CCCN1CCOCC1)Nc1cccc(S(=O)(=O)N2CCCCCC2)c1	none
Cc1cc(C)cc(Oc2cc(NC(=O)c3cn(C)nc3C)cc([N+](=O)[O-])c2)c1	GRIN3A LBD mod 13
O=C(Nc1ccc(Cl)c(Cl)c1)Nc1ccccc1C(=O)O	GRIN3A LBD mod 18
COc1ccc(CCN(C(=S)Nc2ccccc2)C2CC(=O)N(c3ccccc3)C2=O)cc1 (configuration not stated)	GRIN3A LBD mod 17
CC(OC(=O)Cn1[nH]c(=O)c2ccccc2c1=O)C(=O)Nc1ccccc1[N+](=O)[O-] (configuration not stated)	H9c2 protect 79.3
Cc1ccc(S(=O)(=O)Nc2cc3c(C(=O)Nc4ccccc4)c(C)oc3c3ccccc23)cc1	GRIN3A LBD mod 12
COc1ccc(OC)c(-c2csc(NC(=O)CSc3ccc(Br)cc3)n2)c1	GRIN3A LBD mod 19
C=CCN1C(=O)/C(=C/c2ccc(O)c(OC)c2)S/C1=N/c1nccs1	H9c2 protect 51
CC(C)CCNC(=S)Nc1ccccn1	none
COCC(=O)N[C@H]1CC[C@@H](CC(=O)NCc2ccccc2OC)O[C@@H]1CO	none (no result: FAS TE block, GRIN3A LBD mod, H9c2 protect, iPSC survival up, Arr AP2 block)
CCCCN(C=O)c1c(CC)nc2c(OCc3ccc(Cl)cc3)cccn12	none (no result: GRIN3A LBD mod, Arr AP2 block)
CCN(c1ccc(NC(=O)COC(=O)c2ccc([N+](=O)[O-])o2)cc1)C(C)C	H9c2 protect 60.9
COCCNC(=O)C1CCCN(C(=O)c2ccc3c(c2)C(C)(C)CCC3(C)C)CC1 (configuration not stated)	none (no result: GRIN3A LBD mod, Arr AP2 block)
O=C(NCc1ccco1)C(c1ccccc1F)N(Cc1cccnc1)C(=O)Cn1nnc2ccccc21 (configuration not stated)	GRIN3A LBD mod 11.0
COc1cccc(-c2cc(C(=O)Nc3c(C)nn(Cc4ccccc4)c3C)no2)c1	none
CC(C)(C)OC(=O)NCCCCCNC(=O)c1[nH]cnc1C(=O)N[C@@H](CCCCNC(=O)OC(C)(C)C)C(=O)OC(C)(C)C	FAS TE block 68
O=C(Nc1ccc(Cl)cc1)Nc1cccc(C(=O)O)c1	none
COc1cc(CC(CC(=O)O)CC(C)OCc2ccccc2)cc(OC)c1 (configuration not stated)	iPSC survival up 20.2
O=C(COC(=O)C1=COCCO1)Nc1cccc(S(=O)(=O)N2CCOCC2)c1	GRIN3A LBD mod 11.1
COc1ccc(C(C(=O)NC2CCCCC2)N(C(=O)Cc2c[nH]c3ccccc23)c2ccccc2C)cc1OC (configuration not stated)	none
O=C(Nc1cccc(C(F)(F)F)c1)c1ccc2sc([C@@H]3O[C@H](CO)[C@H](O)[C@H](O)[C@H]3O)nc2c1	none (no result: GRIN3A LBD mod, Arr AP2 block)
N#Cc1cc(-c2ccc(Cl)cc2)cnc1Sc1ccc(F)cc1	GRIN3A LBD mod 13
COc1ccccc1NS(=O)(=O)c1ccc(NC(=O)N2CCCCC2)cc1	GRIN3A LBD mod 13
C[C@H]1COc2cc(N3CCC[C@H]3CO)ccc2S(=O)(=O)N1	none (no result: GRIN3A LBD mod, H9c2 protect, Arr AP2 block)
CN(C)Cc1csc(NC(=O)Nc2ccccc2Cc2ccccc2)n1	none (no result: GRIN3A LBD mod, Arr AP2 block)
Cc1ccc(-c2ccc(/C=N/NC(N)=S)o2)cc1	none
CCCCNC(=O)C(NC(=O)c1ccc2ccccc2c1)C(=O)c1ccccc1 (configuration not stated)	none (no result: FAS TE block, GRIN3A LBD mod, H9c2 protect, iPSC survival up, Arr AP2 block)
O=C(Nc1ccc(Cl)c(Cl)c1)Nc1ccccc1NS(=O)(=O)c1cccs1	GRIN3A LBD mod 34
CCN(CC)Cc1c(C(=O)N/N=C/c2ccc(OCc3ccccc3C)cc2)nnn1-c1nonc1N	GRIN3A LBD mod 33
COc1cc(CNc2ncnc3c2ncn3[C@H]2CN(Cc3cc(OC)c(OC)c(OC)c3)C[C@@H](CO)O2)cc(OC)c1OC	none (no result: GRIN3A LBD mod, Arr AP2 block)
CCOc1cccc(C(=O)NC(=S)Nc2ccccc2)c1	none
CC(=O)Nc1ccc(NC(=O)COC(=O)c2ccc([N+](=O)[O-])o2)cc1	none
CC[C@@]1(C(=O)OC)N[C@H](CN(C)C(=O)c2ccc(C(C)(C)C)cc2)[C@@H]2C(=O)N(Cc3ccccc3)C(=O)[C@@H]21	none
Cc1ccc(N2C(=O)CS/C2=C(\C(Cl)=C(Cl)Cl)[N+](=O)[O-])cc1	GRIN3A LBD mod 11, H9c2 protect 69
Cc1cccc(C(=O)Oc2ccc(/C=N/NC(=O)c3ccc(O)cc3)cc2)c1	GRIN3A LBD mod 23.0
CC(=O)c1cccc(NC(=O)Nc2ccc3c(c2)CCC3)c1	GRIN3A LBD mod 22
CSc1cccc(NC(=S)Nc2ccc(F)cc2)c1	GRIN3A LBD mod 14
O=S1(=O)CC(N2CCCC2)CN1Cc1cn(Cc2cccc(C(F)(F)F)c2)nn1 (configuration not stated)	none (no result: GRIN3A LBD mod, H9c2 protect, Arr AP2 block)
CCC1(C)Cc2c(sc(NC(=S)NC(=O)c3ccccc3)c2C#N)CO1 (configuration not stated)	GRIN3A LBD mod 22
COc1ccc(Cc2nc3ccc(C(=O)NCCc4ncccc4C)cc3o2)cc1OC	none (no result: GRIN3A LBD mod, Arr AP2 block)
Fc1cc(Br)ccc1NC(=S)NCCc1ccccc1	GRIN3A LBD mod 30.5
O=C(NCc1cccnc1)C1CC(=O)N(c2ccc(Cl)cc2)C1 (configuration not stated)	none
Cc1ccn2c(=O)c(C(=O)NC3CCCCC3C)c(O)nc2c1 (configuration not stated)	none
COc1cncc(C#Cc2ccccn2)c1	none (no result: GRIN3A LBD mod, H9c2 protect, Arr AP2 block)
Cc1ccc2nc(SCc3nc4ccccc4c(=O)[nH]3)[nH]c2c1	H9c2 protect 58
Cc1cnc(C=O)c2cccc([N+](=O)[O-])c12	H9c2 protect 57 (no result: GRIN3A LBD mod, Arr AP2 block)
Cc1cc(C)cc(N(CCC#N)C(=O)COC(=O)Cn2[nH]c(=O)c3ccccc3c2=O)c1	H9c2 protect 77.0
Cc1ccc(C(=O)N2CCC3(CC2)Oc2ccc(Cl)cc2C(=O)C32CC(c3ccccc3)=NO2)s1 (configuration not stated)	none
Cc1ccc(C)c(N2CCN(C(=O)CCc3nc(-c4cccc(F)c4)no3)CC2)c1	GRIN3A LBD mod 20
Cc1ccc(-c2n[nH]c(=O)c3ccccc23)cc1S(=O)(=O)NCC1CCCO1 (configuration not stated)	H9c2 protect 71

Bioassay records as filed in PubChem.
